Fh CTSL1 inh: counter-screen for PFM18AAP inhibitors: inhibitors of F. hepatica cathepsin L1; AID 1906; actives 0.49% (n = 300,000); recombinant F. hepatica cathepsin L1, Z-Leu-Arg-MCA fluorescence; inhibition, % at 5.96 µM;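 active = inhibition above the mean of all tested compounds plus 3 SD, set per screening campaign, cut at about 17% in these data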
pCIP destab: lowers stability of the mouse p/CIP coactivator protein. Q05BA5. F442A p/CIP-EGFP cells, EGFP fluorescence, 16 h. decrease of EGFP signal, % at 10 µM. actives 0.01% (n = 290,000);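 active = EGFP signal decrease of at least 30% at 10 µM or well 3 SD below plate mean, unless failing retest; inactive = the rest, including hits failing retest or dose response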
UBC9 SUMO inh: SUMOylation inhibition; HTRF SUMOylation assay, SAE1/SAE2 + UBC9, in vitro; inhibition, % at 35 µM; actives 0.36% (n = 290,000); in the data active = inhibition above about 50%, passing the limit was not always enough
Target sequence (P63279 whole entry, looked up): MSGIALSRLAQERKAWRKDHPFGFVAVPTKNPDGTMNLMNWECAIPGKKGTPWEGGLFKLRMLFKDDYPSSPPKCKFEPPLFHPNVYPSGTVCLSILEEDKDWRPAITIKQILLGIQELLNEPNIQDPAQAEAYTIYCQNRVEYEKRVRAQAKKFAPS
IMP-1 inh: inhibitors of Pseudomonas aeruginosa IMP-1 metallo-beta-lactamase; purified IMP-1, nitrocefin hydrolysis, epi-absorbance fluorescence; inhibition, % at 5.6 µM; actives 0.45% (n = 290,000); AID 1556;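 active = inhibition above the mean plus 3 SD of all compounds in the same screening run, cut at about 4.5% in these data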
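System: Purified recombinant IMP-1 metallo-beta-lactamase enzyme | Measured by: Fluorescence quenching readout, ex 480/em 530 nm | Replication: Singlicate | Incubation: 15 min preincubation plus 25 min reaction at 25 °C | Evaluation: Percent inhibition from optical density relative to buffer-blank wells | Benchmarks: DMSO with and without IMP-1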
T cell modulator: T cell immune modulators affecting CD8 T cell-vesicle binding; response (vesicle binding), % at 7 µM; 2C CD8+ T cell-vesicle binding, flow cytometry; hits give low values; actives 0.068% (n = 330,000);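 active = response, share of CD8 T cells binding vesicles, and their 90th percentile fluorescence all below set limits, cut at about 80% in these data, passing the limit was not always enough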;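 also: values below 100% mean blocked vesicle binding to the CD8+ T cells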
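incubation = binding step 1.5 h, 37 °C, antibody labelling 20 min, ice | test system = 2C mouse CD8+ T cells | read-out basis = percent CD8+ FL2 mean versus row control | controls = Peptide-free naked vesicles (low) and QL9 vesicles with 0.7% DMSO vehicle (high) | detection = flow cytometry of vesicle-bound cells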
VIM-2 inhibitor: blocks Pseudomonas aeruginosa VIM-2 metallo-beta-lactamase; purified VIM-2, nitrocefin hydrolysis, epi-absorbance fluorescence; inhibition, % at 5.6 µM; actives 0.89% (n = 290,000);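 active = inhibition above the mean of all tested compounds plus 3 SD, cutoff set per screening run, cut at about 7.5% in these data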;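 also: red hydrolysis product quenches plate fluorescence so inhibitors raise well fluorescence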
Hits are given with their value; n = inactive; x = not tested or not shown. Compounds with a hit are over-represented: about 1.9% of the library has one in this group of screens.

SMILES | Fh CTSL1 inh | pCIP destab | UBC9 SUMO inh | IMP-1 inh | T cell modulator | VIM-2 inhibitor
COC(=O)C1=C(c2ccc(OC(F)(F)F)cc2)C[C@@H]2CC[C@H]1N2C(=O)NCCOc1ccc(OC)cc1 | x | x | x | x | n | x
CCOc1ccc(-n2c(-c3cccs3)nc3ccccc3c2=O)cc1 | n | n | n | n | n | n
Cc1cc(OCc2nn[nH]n2)c2c3c(c(=O)oc2c1)CCC3 | n | n | n | n | n | 11.8
O=[As](O)(O)c1ccc(N=Nc2ccc(O)cc2)cc1 | x | n | n | 5.1 | n | n
COc1ccc(N2CCN(Cc3nc4ccccc4[nH]3)CC2)cc1 | 17.3 | n | n | n | n | n
C[C@]12CCC3C(CC[C@H]4C[C@@H](O)[C@H](O)C[C@]34C)C1CC[C@@H]2O (stereo partly drawn) | x | x | x | x | n | x
COCCCN1CCN(c2nnc3n2-c2sc(Br)cc2C(c2ccccc2Cl)=NC3)CC1 | n | n | n | 8.3 | n | n
CCC(COC(=O)c1cc(OC)c(OC)c(OC)c1)(c1ccccc1)N(C)C (stereo not drawn) | n | n | n | 41.0 | n | n
CCC1(OC(=O)CN)C(=O)OCc2c1cc1n(c2=O)Cc2cc3ccccc3nc2-1 (stereo not drawn) | n | n | 57.1 | n | n | n
COC(=O)C1=C(c2c(C)noc2C)C[C@@H]2CC[C@H]1N2C(=O)NCc1ccco1 | x | x | x | x | n | x
CCn1nc(/C=C/c2ccccc2)nc2c(=O)n(C)c(=O)nc1-2 | x | n | 98.6 | n | x | n
CCN1CCN(Cc2cccnc2)CC1 | 19.4 | n | n | n | n | n
N#Cc1c(N2CCNCC2)nc(-c2ccco2)c2c1CCCC2 | n | n | n | n | n | 8.9
COC(=O)C(O)(c1c(C)[nH]n(-c2ccccc2)c1=O)C(F)(F)F (stereo not drawn) | 19.8 | n | n | n | n | n
CCOC(=O)C(C)Oc1cc(C)cc2oc(=O)c3c(c12)CCCC3 (stereo not drawn) | n | n | n | n | n | n
CN1C[C@H](CO)C=C2c3cccc4[nH]cc(c34)C[C@H]21 | n | n | 65.3 | n | n | n
Cc1cccc(NC(=O)COC(=O)c2cc(C)n(C3CC3)c2C)c1 | x | x | x | x | n | x
COC(=O)C1=C(c2ccc3ccccc3c2)C[C@@H]2CC[C@H]1N2C(=O)NCc1ccc(C(F)(F)F)cc1 | x | x | x | x | n | x
Cc1cc(OC(C)C(=O)N[C@H](C(=O)O)c2ccccc2)c2c3c(c(=O)oc2c1)CCC3 (stereo partly drawn) | n | n | n | n | n | n
COc1cc(CN2CCN(C(=O)Cc3ccccc3)CC2)cc(OC)c1OC | n | n | n | n | n | n
C[CH2][Hg][S]c1ccccc1C(=O)O | n | x | x | x | n | x
CCN1CCN(Cc2ccc(OC(F)(F)F)cc2)CC1 | n | n | n | n | n | n
O=C1NC(=O)N(Cc2ccc(F)cc2)C(=O)/C1=C\c1ccc([N+](=O)[O-])s1 | n | n | 63.4 | n | n | n
CCCOc1ccccc1C1SCC(=O)Nc2c1c(=O)[nH]n2C(C)CCC (stereo not drawn) | n | n | n | n | n | 8.7
Cc1cc(OCC(=O)N[C@@H](Cc2ccccc2)C(=O)O)c2c3c(c(=O)oc2c1)CCCC3 | n | n | n | n | n | 11.3
SMILES | Fh CTSL1 inh | pCIP destab | UBC9 SUMO inh | IMP-1 inh | T cell modulator | VIM-2 inhibitor
CC1=C[C@@H]2c3cccc4[nH]cc(c34)C[C@H]2N(C)C1 | n | n | n | n | n | n
COC(=O)C(C)Oc1cc(C)cc2oc(=O)c3c(c12)CCC3 (stereo not drawn) | n | n | n | n | n | 11.4
CN1CCC2(CC1)C(C#N)=C(N)NC(S)=C2C#N | n | n | 57.2 | n | n | n
COc1ccc(CN2C(=O)NC(=O)/C(=C/c3ccc([N+](=O)[O-])s3)C2=O)cc1 | n | n | n | n | n | n
CCOCCN1CCN(c2nnc3n2-c2ccc(Cl)cc2C(c2ccccc2Cl)=NC3)CC1 | n | n | n | n | n | n
CCN1C(=O)C(=C/C=C/c2ccco2)C(=O)N(CC)C1=S | n | n | n | 5.8 | n | n
COc1ccc(N2C(=O)NC(=O)/C(=C/c3ccc([N+](=O)[O-])s3)C2=O)cc1 | n | n | 50.8 | n | n | n
CCn1nc(-c2cccs2)nc2c(=O)n(C)c(=O)nc1-2 | x | n | 100.7 | x | x | x
